Data published in article PMC5269645 (Journal of the American Chemical Society, 2016).
Like-named read-outs stand apart in the source and are kept apart here. Each block holds one molecule with its values, some of them ahead of it.

Key:
[1] = target: T1, BtGH99 (Bacteroides thetaiotaomicron, UniProt Q8A109); assay: 2D NMR; assay type: binding
T1 sequence (Q8A109 18-382): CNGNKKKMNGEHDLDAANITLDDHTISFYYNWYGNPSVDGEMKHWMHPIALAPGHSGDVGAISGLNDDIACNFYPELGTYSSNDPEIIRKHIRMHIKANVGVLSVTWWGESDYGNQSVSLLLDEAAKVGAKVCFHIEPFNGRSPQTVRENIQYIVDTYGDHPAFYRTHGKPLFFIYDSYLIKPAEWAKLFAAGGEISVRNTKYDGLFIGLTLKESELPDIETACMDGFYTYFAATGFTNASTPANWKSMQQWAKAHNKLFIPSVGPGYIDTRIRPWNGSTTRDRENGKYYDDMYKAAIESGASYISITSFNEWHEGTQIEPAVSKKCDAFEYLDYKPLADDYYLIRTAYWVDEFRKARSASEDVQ
Method in brief: (§1)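 1H–15N SOFAST-HMQC spectra of 15N-labeled enzyme (average 58 μM) recorded for 1 h at 298 K in 50 mM potassium phosphate pH 7.0, 50 mM KCl, 5% D2O. Active-site Arg Nε-Hε peak (R295, Bx numbering) served as reporter. Bound fraction from peak intensities at several protein/ligand ratios, fitted against free ligand for KD. Duplicate points; Monte Carlo error propagation (n = 10 000), standard deviation.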

[2] = target: T2, BxGH99 (Bacteroides xylanisolvens, UniProt D6D1V7); assay: 2D NMR; assay type: binding
T2 sequence (D6D1V7 13-380): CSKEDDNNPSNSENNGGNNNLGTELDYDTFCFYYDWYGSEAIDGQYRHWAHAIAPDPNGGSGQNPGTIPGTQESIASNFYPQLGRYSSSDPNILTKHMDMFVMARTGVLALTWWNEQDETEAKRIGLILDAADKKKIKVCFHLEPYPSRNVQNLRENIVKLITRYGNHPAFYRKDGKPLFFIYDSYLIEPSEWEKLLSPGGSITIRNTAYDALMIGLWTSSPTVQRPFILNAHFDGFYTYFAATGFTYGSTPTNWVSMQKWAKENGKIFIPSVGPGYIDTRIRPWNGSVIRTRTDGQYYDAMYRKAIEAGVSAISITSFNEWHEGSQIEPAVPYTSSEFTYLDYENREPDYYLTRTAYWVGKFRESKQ
Method in brief: as §1

[3] = target: rat endomannosidase; settings: read-out: IC50, rat endomannosidase; inhibition of cleavage of 14C-labeled GlcMan9GlcNAc; cited from earlier work
[4] = target: T1, BtGH99; settings: read-out: KD values, BtGH99; ITC; cited from earlier work
[5] = target: BxGH99; settings: read-out: KD values, BxGH99; ITC; cited from earlier work
[6] = test system: various glycosidases; settings: cited from earlier work

- Kd [1]: 53 ± 5 µM
- Kd [2]: 221 ± 11 µM
- affinity relative to ManGlucal, fold worse, BxGH99 ([2]; ratio of KD values): 8 fold
Structure (SMILES): OC[C@H]1OCC[C@@H](O[C@H]2O[C@H](CO)[C@@H](O)[C@H](O)[C@@H]2O)[C@@H]1O [compound 5, α-D-Mannopyranosyl-(1→3)-1,2-dideoxy-D-mannopyranose]

- Kd [1]: 15 ± 1.9 µM
- Kd [2]: 111 ± 11 µM
Structure (SMILES): OC[C@H]1O[C@H](O[C@@H]2C=CO[C@H](CO)[C@H]2O)[C@@H](O)[C@@H](O)[C@@H]1O [compound 7, α-D-Mannopyranosyl-(1→3)-1,5-anhydro-2-deoxy-D-arabino-hex-1-enitol]

Structure (SMILES): OC[C@H]1OCC[C@@H](O[C@H]2O[C@H](CO)[C@@H](O)[C@H](O)[C@H]2O)[C@@H]1O [compound 4, GlcddMan]
- IC50 [3]: 3.8 µM

Structure (SMILES): OC[C@H]1NC[C@@H](O)[C@@H](O[C@H]2O[C@H](CO)[C@@H](O)[C@H](O)[C@H]2O)[C@@H]1O [compound 1, GlcDMJ]
- Kd [4]: 24 µM
- IC50 [3]: 1.7 µM

Structure (SMILES): OC[C@H]1CNCC(O[C@H]2O[C@H](CO)[C@@H](O)[C@H](O)[C@@H]2O)[C@@H]1O (stereo partly drawn) [compound 3, ManIFG]
- Kd [5]: 0.27 µM
- Kd [4]: 0.14 µM

Structure (SMILES): OC[C@H]1CNC(O)[C@@H](O)[C@@H]1O (stereo partly drawn) [noeuromycin]
- times more tightly bound than isofagomine [6]: 2–4000 times

Structure (SMILES): OC[C@H]1CNCC(O[C@H]2O[C@H](CO)[C@@H](O)[C@H](O)[C@H]2O)[C@@H]1O (stereo partly drawn) [compound 2, GlcIFG]
- Kd [4]: 0.63 µM
